Laboratory results published in ChEMBL document CHEMBL3526035, “Role of the intestinal peptide transporter PEPT1 in oseltamivir absorption: in vitro and in vivo studies” (Drug Metab Dispos, 2012).
Where a SMILES comes first, the peptide text is derived from it. [ ]: non-standard residue; d: D form. Sar = CNCC(=O)O

Columns and labels:
[1] = Drug uptake in CHOK1 cells at 2 uM at pH 4 to 8 after 10 mins by HPLC coupled with radiodetection analysis; format: ADME, cell-based, Cricetulus griseus; settings: chinese hamster, cho-k1, pH 4, 10 min
Procedure, shortened: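 [3H]Gly-Sar at 2 μM in KH buffer over pH 4-8, incubated with CHO-K1 cells for 10 min at 37°C. Accumulated radioactivity in cell lysates counted and normalised to protein. Three independent experiments.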

[2] = Drug uptake in CHOK1 cells at 2 uM after 10 mins measured per mg protein by HPLC coupled with radiodetection analysis; format: ADME, cell-based, Cricetulus griseus; settings: chinese hamster, cho-k1, 10 min
Procedure, shortened: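 CHO-K1 cells given 2 μM [3H]Gly-Sar in KH buffer at pH 6 for 10 min at 37°C. Ice-cold PBS-BSA quench, then washes and Triton lysis. Scintillation counts expressed as pmol/mg protein (BCA). n=6 experiments.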

[3] = target: T1, Solute carrier family 15 member 1 (Homo sapiens, UniProt P46059); assay: Drug uptake in CHOK1 cells expressing human PEPT1 at 2 uM after 10 mins measured per mg protein by HPLC coupled with radiodetection analysis; format: ADME, cell-based; settings: cho-k1, 10 min
T1 sequence (P46059 whole entry): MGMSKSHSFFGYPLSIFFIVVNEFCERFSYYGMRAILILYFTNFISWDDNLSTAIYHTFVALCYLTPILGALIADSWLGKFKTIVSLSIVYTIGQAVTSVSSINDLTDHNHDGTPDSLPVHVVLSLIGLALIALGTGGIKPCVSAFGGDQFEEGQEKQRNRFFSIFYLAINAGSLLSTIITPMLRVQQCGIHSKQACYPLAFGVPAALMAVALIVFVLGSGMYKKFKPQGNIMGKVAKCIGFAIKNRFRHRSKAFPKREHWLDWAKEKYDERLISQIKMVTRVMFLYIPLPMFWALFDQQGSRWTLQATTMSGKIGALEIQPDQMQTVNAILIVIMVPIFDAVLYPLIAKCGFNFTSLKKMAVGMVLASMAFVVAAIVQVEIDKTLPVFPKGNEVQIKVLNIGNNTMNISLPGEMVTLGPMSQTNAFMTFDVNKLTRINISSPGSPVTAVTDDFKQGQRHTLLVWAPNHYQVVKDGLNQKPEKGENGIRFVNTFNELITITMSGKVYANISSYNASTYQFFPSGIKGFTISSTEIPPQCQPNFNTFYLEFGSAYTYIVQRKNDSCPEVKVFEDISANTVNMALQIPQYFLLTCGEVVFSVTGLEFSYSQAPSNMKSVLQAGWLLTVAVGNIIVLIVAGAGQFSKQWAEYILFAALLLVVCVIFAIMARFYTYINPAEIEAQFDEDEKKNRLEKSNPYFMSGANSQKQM
Procedure, shortened: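 Transporter functionality check: 2 µM [3H]Gly-Sar was incubated for 10 min at 37°C, pH 6, in KH/MES buffer with CHO-PEPT1 versus CHO-K1 cells. Intracellular radioactivity in Triton X-100 lysates was expressed as pmol/mg protein (BCA). Six independent experiments, triplicate wells.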

[4] = target: T1, Solute carrier family 15 member 1; assay: Drug uptake in CHOK1 cells expressing human PEPT1 by HPLC coupled with radiodetection analysis; format: ADME, cell-based; settings: cho-k1, TDE = time-dependent effect
Procedure, shortened: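 Accumulation of [14C]oseltamivir or its carboxylate in CHO-PEPT1 versus CHO-K1 cells. Conditions varied: KH buffer (with MES) or Hanks' balanced salt solution, pH 5 or 6 readjusted after substrate addition, 30 s to 15 min at 37°C. Uptake was quenched with ice-cold PBS-BSA, followed by Triton X-100 lysis, scintillation counting, and BCA protein normalization. HPLC-radiodetection checked ester stability.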

- Drug uptake [1]: Active
- Drug uptake [2]: 1.1 pmol
- Drug uptake [3]: 182 pmol
- Drug uptake [4]: tde
SMILES: CN(CC(=O)O)C(=O)CN [GLYCYLSARCOSINE] (H-Gly-[Sar]-OH)
